Series [1] can be described thus: Half life in the lung of CD1 mouse at 40 mg/kg, po. In kind it is ADME, organism-based. Details: dose 40 mg/kg, route oral. The essentials:
(§1)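 Mice given a single oral dose of 40 mg/kg; drug levels followed over time in plasma and lung tissue to derive half-life, Cmax and AUC for each matrix.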

Series [2] has as its system Mycobacterium tuberculosis. Put plainly: Antituberculosis activity against Mycobacterium tuberculosis H37Rv infected in BALB/c mouse chronic infection model assessed as fold reduction in bacterial CFU in lungs at 100 mg/kg, po administered for 5 days a week for 3 weeks beginning on day 70 postinfection relative to OPC-67683. In kind it is functional. The essentials:
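Chronic M. tb infection model with dosing starting ~70 days post infection, once bacteria are in a plateau phase of growth. Oral 100 mg/kg daily, 5 days/week, 3 weeks. Lung CFUs counted. Value is the fold CFU reduction for the compound relative to the fold reduction for the reference agent.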

The nature of series [3]: Metabolic stability in CD1 mouse liver microsomes at 1 uM measured as compound remaining after 1 hr by LC/MS/MS analysis. In kind it is ADME, Microsome. To be noted: read-out: Stability. Background: Liver microsomes are vesicles of endoplasmic reticulum, rich in cytochrome P450 enzymes.
The test system of series [4] is Mycobacterium tuberculosis. In words: Antituberculosis activity against Mycobacterium tuberculosis H37Rv under aerobic conditions by microplate alamar blue assay. Format: functional.
Series [5] is described as follows: AUC (0 to infinity) in lung of CD1 mouse at 40 mg/kg, po. In kind it is ADME, organism-based. Details: time infinity, dose 40 mg/kg, route oral. The essentials: as §1
Series [6] is described as follows: AUC (0 to infinity) in plasma of CD1 mouse at 40 mg/kg, po. Format: ADME, organism-based. Details: time infinity, dose 40 mg/kg, route oral. The essentials:
as §1

The nature of series [7]: Cmax in plasma of CD1 mouse at 40 mg/kg, po. Format: ADME, organism-based. Set-up: dose 40 mg/kg, route oral. The essentials: as §1
The subject of series [8] is Mycobacterium tuberculosis. Put plainly: Antituberculosis activity against Mycobacterium tuberculosis H37Rv infected in BALB/c mouse acute infection model assessed as fold reduction in bacterial CFU in lungs at 100 mg/kg, po administered for 5 days a week for 3 weeks beginning on day 11 postinfection relative to PA-824. Format: functional. The procedure, abridged:
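Mice with acute M. tb infection dosed orally at 100 mg/kg daily, 5 days each week, standard 3 week assay. Lung CFUs counted. Value is the fold CFU decrease for the compound divided by the fold CFU decrease for the internal reference standard run in the same experiment.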

The nature of series [9]: Stability of the compound in antimycobacterial activity assay condition assessed as parent compound level. In kind it is ADME.
In series [10] the test system is Mycobacterium tuberculosis. Put plainly: Antituberculosis activity against Mycobacterium tuberculosis H37Rv under anaerobic conditions by fluorescence based low-oxygen-recovery assay. Format: functional.
A short description of series [11]: Half life in plasma of CD1 mouse at 40 mg/kg, po. Format: ADME, organism-based. Set-up: dose 40 mg/kg, route oral.
The nature of series [12]: Aqueous solubility of the compound in water at pH 7 by HPLC analysis. Format: physicochemical. The procedure, abridged:
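Solubility measured in water at pH 7 and 20 °C, quantified by HPLC.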

Series [13] is described as follows: Ratio of AUC (0 to infinity) in lung of CD1 mouse to AUC (0 to infinity) in plasma of CD1 mouse at 40 mg/kg, po. Format: ADME, organism-based. Details: dose 40 mg/kg, route oral. To be noted: read-out: Ratio AUC.
Series [14] is described as follows: Metabolic stability in human liver microsomes at 1 uM measured as compound remaining after 1 hr by LC/MS/MS analysis. Format: ADME, Microsome. The following applies: read-out: Stability.
Series [15] is described as follows: Cmax in lung of CD1 mouse at 40 mg/kg, po. Set-up: dose 40 mg/kg, route oral. In kind it is ADME, organism-based. The procedure, abridged: as §1
Series [16] can be described thus: Metabolic stability in human liver microsomes at 1 uM measured as compound remaining after 45 mins by LC/MS/MS analysis. In kind it is ADME, Microsome. To be noted: read-out: Stability.
A further series concerns Mus musculus. Put plainly: Toxicity in Mycobacterium tuberculosis H37Rv infected BALB/c mouse at 100 mg/kg, po administered for 5 days a week for 3 weeks beginning on day 11 postinfection. In kind it is organism-based. Set-up: dose 100 mg/kg, route oral. To be noted: in vivo.
Series [17] can be described thus: Aqueous solubility of the compound in 0.1 M hydrochloric acid at pH 1 by HPLC analysis. In kind it is physicochemical.

This is an account of results in ChEMBL document CHEMBL1833943, “Synthesis and structure-activity relationships of varied ether linker analogues of the antitubercular drug (6S)-2-nitro-6-{[4-(trifluoromethoxy)benzyl]oxy}-6,7-dihydro-5h-imidazo[2,1-b][1,3]oxazine (PA-824)” (J Med Chem, 2011).

≈ marks a conversion by molar mass, not a printed value.

As usually defined, the half-life is the time needed for the level to fall by half in the phase considered. High values mean slow loss, low ones fast loss. For the molecule `O=[N+]([O-])c1cn2c(n1)OC[C@@H](OCc1ccc(-c3ccc(OC(F)(F)F)cc3)cc1)C2`, the half-life in series [1] is 12.8 h. Moreover, in series [2], the “fold change (FC)” value amounted to 0.86.
As a reminder, the MIC is the least concentration at which growth counts as inhibited. As a reminder, the AUC(0-inf) is the area under the concentration-time curve extrapolated to infinity. The low end stands for less exposure, the high end for more exposure. For orientation: Cmax means the peak of the concentration-time curve. The solubility is the concentration that dissolves in the medium under given conditions. A lower solubility goes with little dissolved substance. As for `O=[N+]([O-])c1cn2c(n1)OC[C@@H](OCCCC#Cc1ccc(OC(F)(F)F)cc1)C2`, the values for the remaining at 1 h, 1 µM in series [3] and in [14] were 24% and 69%, respectively. Further, the MIC in series [4] was determined as 0.05 µM (≈ 0.0206 µg/mL); in series [10], 1.9 µM (≈ 0.782 µg/mL). Further, the values for the AUC(0-inf) in [5] and in [6] were 7570 ng·h/mL and 12600 ng·h/mL, respectively. In addition, the Cmax came to 2540 ng/mL in series [7] and 2720 ng/mL in series [15]. Further, in series [8], the “fold change (FC)” value is on record as 4.9. Further, the Stability in series [9] is less than 50%. Moreover, the half-life in series [11] is 1.6 h; in series [1], 1.4 h. In [12], the concentration in solution (solubility) was 0.09 µg/mL (≈ 0.219 µM). Also, in [13], the Kp turned out to be 0.6.
In the case of `O=[N+]([O-])c1cn2c(n1)OC[C@@H](OCC#Cc1cccc(-c3ccc(OC(F)(F)F)cc3)c1)C2`, the remaining at 1 h, 1 µM in [3] was found to be 89%; in [14], 94%. For the same molecule, the minimum inhibitory concentration (MIC) in series [4] worked out at 0.11 µM (≈ 0.0505 µg/mL); in series [10], 1.3 µM (≈ 0.597 µg/mL). Moreover, the AUC(0-inf) stood at 257000 ng·h/mL in series [5] and 35800 ng·h/mL in [6]. Besides, the Cmax was determined as 1660 ng/mL in series [7] and 12900 ng/mL in [15]. In addition, the “fold change (FC)” value in [8] was 6.4. Further, the values for the half-life in [11] and in [1] were 14.7 h and 14.1 h, respectively. For the same molecule, in series [12], the concentration in solution (solubility) was 0.27 µg/mL (≈ 0.588 µM). Also, the Kp in [13] worked out at 7.2.
Consider `C[C@H](O[C@@H]1COc2nc([N+](=O)[O-])cn2C1)c1ccc(OC(F)(F)F)cc1`, for which the remaining at 0.75 h, 1 µM in series [16] was found to be 73%.
For `O=[N+]([O-])c1cn2c(n1)OC[C@@H](Oc1ccc(-c3ccc(OC(F)(F)F)cc3)cc1)C2`, the MIC in [4] is 0.09 µM (≈ 0.0379 µg/mL); in series [10], 1.1 µM (≈ 0.463 µg/mL). In addition, the AUC(0-inf) was 347000 ng·h/mL in [5] and 102000 ng·h/mL in series [6]. The values for the Cmax in series [7] and in series [15] were 1860 ng/mL and 15800 ng/mL, respectively. Moreover, in series [8], the “fold change (FC)” value was 8.1. Further, the results for the half-life in [11] and in series [1] were 37.9 h and 15.3 h, respectively. The same molecule registered a solubility in series [12] of 0.33 µg/mL (≈ 0.783 µM). Further, in [13], the Kp stood at 3.4.
Regarding `C[C@@H](O[C@@H]1COc2nc([N+](=O)[O-])cn2C1)c1ccc(OC(F)(F)F)cc1`, in [16], the remaining at 0.75 h, 1 µM stood at 60%.
As to `CC(O[C@@H]1COc2nc([N+](=O)[O-])cn2C1)c1ccc(-c2ccc(OC(F)(F)F)cc2)cc1` (some centres not stated), the remaining at 1 h, 1 µM in series [3] was found to be 92%; in [14], 100%. Besides, the MIC in [4] came out at 0.19 µM (≈ 0.0854 µg/mL); in series [10] it was 1.5 µM (≈ 0.674 µg/mL). In addition, the Activity entry in the series on Mus musculus is “Toxic”. Further, the concentration in solution in [12] (solubility) was 0.84 µg/mL (≈ 1.87 µM).
In the case of `O=[N+]([O-])c1cn2c(n1)OC[C@@H](OCC#Cc1ccc(-c3ccc(OC(F)(F)F)cc3)nc1)C2`, the remaining at 1 h, 1 µM in [3] was found to be 90%; in series [14], 93%. For the same molecule, the MIC in series [4] stood at 0.09 µM (≈ 0.0414 µg/mL); in [10] it was 0.52 µM (≈ 0.239 µg/mL). Moreover, in series [8], the “fold change (FC)” value is on record as 1. Moreover, the figures for the solubility in series [17] and in series [12] were 4 µg/mL (≈ 8.69 µM) and 0.72 µg/mL (≈ 1.56 µM), respectively.
With `O=[N+]([O-])c1cn2c(n1)OC[C@@H](OCc1ccc(OC(F)(F)F)cc1)C2` [PRETOMANID], in [16], the remaining at 0.75 h, 1 µM is 93%. In addition, the “fold change (FC)” value in series [2] was 0.14.
Turning to `O=[N+]([O-])c1cn2c(n1)OC[C@@H](OCC#Cc1ccc(-c3ccc(OC(F)(F)F)cc3)cc1)C2`, the remaining at 1 h, 1 µM was found to be 85% in series [3] and 93% in series [14]. Also, the AUC(0-inf) turned out to be 13600 ng·h/mL in [5] and 10000 ng·h/mL in series [6]. In addition, the Cmax worked out at 570 ng/mL in [7] and 760 ng/mL in series [15]. In addition, the figures for the “fold change (FC)” value in series [8] and in [2] were 89 and 1.6, respectively. Further, the half-life in [11] was 7.5 h; in series [1], 12.3 h. Besides, in series [12], the solubility worked out at 0.07 µg/mL (≈ 0.152 µM). In series [13], the Kp was determined as 1.4.
With `O=[N+]([O-])c1cn2c(n1)OC[C@@H](OCCCc1ccc(-c3ccc(OC(F)(F)F)cc3)cc1)C2`, the remaining at 1 h, 1 µM in series [3] was found to be 91%; in [14], 88%. Moreover, the MIC was 0.15 µM (≈ 0.0695 µg/mL) in [4] and 3.8 µM (≈ 1.76 µg/mL) in [10]. In addition, the AUC(0-inf) in series [5] is 29500 ng·h/mL; in series [6], 13300 ng·h/mL. For the same molecule, the values for the Cmax in [7] and in series [15] were 990 ng/mL and 10100 ng/mL, respectively. For the same molecule, the results for the “fold change (FC)” value in series [8] and in series [2] were 1.5 and 0.025, respectively. In series [11], this molecule had a half-life of 4.4 h. In [12], the concentration in solution (solubility) was 1.7 µg/mL (≈ 3.67 µM). Besides, in [13], the Kp stood at 2.2.
